Data taken from ChEMBL document CHEMBL1125834, “Synthesis and antirhinovirus activity of 8-substituted analogues of 6-(dimethylamino)-9-(4-methylbenzyl)-2-(trifluoromethyl)-9H-purine” (J Med Chem, 1991).
pIC50: −log10 of the molar value.

These compounds were tested on rhinovirus A1B (assay: Compound at 40 uM was tested for its percentage inhibitory concentration against rhinovirus 1B through plaque-inhibition assay at 50 ug/disk using monolayers of M-HeLa cells). Details: not given.
Type: functional, rhinovirus type 1b
Cc1ccc(Cn2c(NCc3ccccc3)nc3c(N(C)C)nc(C(F)(F)F)nc32)cc1 gave an Inhibition of 20%.
Cc1ccc(Cn2c(S(C)(=O)=O)nc3c(N(C)C)nc(C(F)(F)F)nc32)cc1 showed an Inhibition of 37%.
CC(=O)Nc1nc2c(N(C)C)nc(C(F)(F)F)nc2n1Cc1ccc(C)cc1 showed an Inhibition of 22%.
Cc1ccc(Cn2c([S+](C)[O-])nc3c(N(C)C)nc(C(F)(F)F)nc32)cc1 (stereo not given) was tested, and the Inhibition was 27%.
Compound Cc1ccc(Cn2c(O)nc3c(N(C)C)nc(C(F)(F)F)nc32)cc1 has an Inhibition of 25%.

Each compound was assayed on rhinovirus A1B (assay: Compound was tested for its percentage inhibitory concentration through plaque-inhibition assay at 50 microg per disk using monolayers of M-HeLa cells.). Details: Rhinovirus A.
Type: functional, rhinovirus type 1b
In the case of Cc1ccc(Cn2c(SCc3ccccc3)nc3c(N(C)C)nc(C(F)(F)F)nc32)cc1, the inhibition at 50 µg/disc was 25%.

The compounds below were run on rhinovirus A1B (assay: (§1) Compound was tested for its inhibitory concentration against rhinovirus 1B through plaque-inhibition assay at 50 ug/disk using monolayers of M-HeLa cells). Details: Rhinovirus A.
Type: functional, organism-based, rhinovirus type 1b
Outline: (§2)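 The 50% inhibitory concentration against rhinovirus serotype 1B was measured in M-HeLa cells, with plaque-reduction run as described previously. 4',6-Dichloroflavan was run alongside as the reference.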
Cc1ccc(Cn2cnc3c(N(C)C)nc(C(F)(F)F)nc32)cc1 showed a pIC50 of 7.52.
For Cc1ccc(Cn2c(=O)n(C)c3c(N(C)C)nc(C(F)(F)F)nc32)cc1, the pIC50 was 4.82.
Cc1ccc(Cn2c(Br)nc3c(N(C)C)nc(C(F)(F)F)nc32)cc1 showed a pIC50 of 5.85.
Cc1ccc(Cn2c(S)nc3c(N(C)C)nc(C(F)(F)F)nc32)cc1 showed a pIC50 of 4.70.
In the case of Cc1ccc(Cn2c(NCCO)nc3c(N(C)C)nc(C(F)(F)F)nc32)cc1, the pIC50 was 5.07.
In the case of Cc1ccc(Cn2c(N)nc3c(N(C)C)nc(C(F)(F)F)nc32)cc1, the pIC50 was 6.44.
Work on CNc1nc2c(N(C)C)nc(C(F)(F)F)nc2n1Cc1ccc(C)cc1 yielded a pIC50 of 5.54.

What follows are compounds tested on rhinovirus A1B (assay: as §1). Details: Rhinovirus A.
Type: functional, rhinovirus type 1b
Outline: as §2
With CSc1nc2c(N(C)C)nc(C(F)(F)F)nc2n1Cc1ccc(C)cc1 the inhibition at 50 µg/disc was 15%.

Each compound was assayed on rhinovirus A1B (assay: Compound at 8 uM was tested for its percentage inhibitory concentration against rhinovirus 1B through plaque-inhibition assay at 50 ug/disk using monolayers of M-HeLa cells). Details: not given.
Type: functional, rhinovirus type 1b
For Cc1ccc(Cn2c(N(C)C)nc3c(N(C)C)nc(C(F)(F)F)nc32)cc1, the Inhibition was 40%.
